Compounds with a hit are over-represented: about 3.1% of the library has one in this group of screens.
FGF22 binding: shifts melting point of recombinant human FGF22. Q9HCT0. recombinant FGF22 thermal shift, SYPRO orange fluorescence; percent of sucrose octasulfate shift, DMSO zero. activity (Tm shift, normalised), % at 9.99 µM. hit rate 1.5% among 340,000;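 active means mean Tm shift, scaled 0 neutral to 100 positive control, at about 1.3% or above, every replicate too, limit read from the data; inconclusive means no clear call, values can overlap the other calls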
Target sequence (Q9HCT0 whole entry, looked up): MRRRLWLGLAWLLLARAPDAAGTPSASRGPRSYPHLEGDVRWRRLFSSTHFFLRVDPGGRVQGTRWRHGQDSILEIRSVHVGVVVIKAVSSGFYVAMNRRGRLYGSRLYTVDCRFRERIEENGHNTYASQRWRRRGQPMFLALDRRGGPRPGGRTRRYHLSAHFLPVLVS
FN deposit inh: fibronectin deposition inhibition. hit rate 0.086% among 350,000. AH1F fibroblasts, Alexa488-fibronectin deposition fluorescence, overnight. AID 743247. inhibition, % at 12.6 µM;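 active means mean inhibition across replicates of 30% or more, regardless of how many single replicates reach that level; inconclusive means mean under 30% yet at least half of replicates reach 30%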
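Assay system: AH1F fibroblast monolayer, labelled fibronectin deposition. Amount: 10000 cells per well. Also added: labelled fibronectin 24 nM. Compound: single-point pinned compound. Incubation: cell attachment 1 h, compound and FN exposure overnight. Detection: fluorescence after three HBSS washes, excitation 485 nm, emission 525 nm. Read-out: inhibition of fibronectin deposition signal.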
HIV Env fusion: HIV envelope-mediated fusion inhibition; hit rate 1.1% among 360,000; inhibition, % at 12.3 µM; AID 651610; HeLa-JRFL Env/CEM21 cell fusion, luciferase;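 active means mean replicate inhibition score of at least 50 and every replicate individually at or above 50; inconclusive means only one of the two criteria met; inactive means mean below 50 and not all replicates reaching 50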
EWS-Fli block: inhibitors of EWS/Fli oncoprotein transcriptional activity. AID 651661. A673 NR0B1-luciferase reporter, viability-normalised. hit rate 0.67% among 350,000. inhibition, % at 12.6 µM;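 active means mean inhibition of at least 50% after viability correction, with every replicate also passing that limit; inconclusive means mean reaches 50% but only one of two replicates passes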;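 further: firefly luciferase signal divided by Alamar Blue viability fluorescence both relative to DMSO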
PGC1a acetyl inh: modulators of PGC1a acetylation | U2OS PGC1a acetylation, AlphaScreen anti-acetyl-lysine; with virally co-expressed GCN5 acetyltransferase | inhibition, % at 15.6 µM | hit rate 0.17% among 350,000 | AID 651687;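 active means every replicate shows inhibition of at least 40%; inconclusive means mean inhibition at least 40% but some replicate below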
PAX8 inh HTS: PAX8 transcriptional activity inhibition; RMG-I TPO-luciferase reporter, SteadyGlo, 24 h; inhibition, % at 12.6 µM; hit rate 1.2% among 360,000; AID 652154;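 active means mean replicate inhibition at least 60% with every replicate also reaching 60%; inconclusive means only one of the two criteria is met; inactive means mean below 60% and not all replicates reaching 60%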;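 further: luciferase light reporting Pax8 driven TPO promoter activity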
DNA binding: binds DNA displacing acridine orange; shares compounds with EWS-Fli block; salmon sperm DNA acridine orange fluorescence polarization; AC35, µM (doses to about 68 µM); hit rate 2% among 640;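 active means fitted curve reaches a 35% signal fall AC35 below twice the sample's top valid tested dose, actives reach about 48 µM in these data; inactive means the rest, including activity in the rising direction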;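 further: lower polarization ratio signals compound binding to DNA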
Numbers stand for hits; 0 = inactive; ? = inconclusive; - = not tested or not shown; ! = repeats disagree.

SMILES | FGF22 binding | FN deposit inh | HIV Env fusion | EWS-Fli block | PGC1a acetyl inh | PAX8 inh HTS | DNA binding
Cc1noc(C)c1C(=O)Nc1sccc1C(N)=O | 0 | 0 | 0 | 76 | 0 | 0 | 0
CN(C)C(=S)N=Nc1[nH]c2ccccc2c1O | 0 | 0 | 0 | 60.5 | - | 0 | 0
CCCc1cc(=O)oc2c3c(c4c(c12)OC(C)(C)C=C4)OC(C)C(C)C3O (stereo unspecified) | 0 | - | - | 72.9 | 0 | - | 0
COc1ccc(CN(C)C[C@@H]2OCCCC[C@@H](C)Oc3ccc(NS(=O)(=O)c4cccs4)cc3C(=O)N([C@H](C)CO)C[C@H]2C)cc1 | 0 | - | 0 | 0 | 0 | 0 | -
CCO[C@@H]1OC(C(=O)O)=C[C@H](C2CCCCC2)[C@H]1CCCO | 0 | 0 | 0 | 0 | 0 | 0 | -
COc1cc(/C=C/C(=O)CC(=O)/C=C/c2ccc(O)c(OC)c2)ccc1O | 0 | 0 | - | 73 | 0 | 0 | 40µM
N=c1ccn2c(n1)O[C@H]1[C@H](O)[C@@H](CO)O[C@H]12 | 0 | 0 | 0 | 53 | - | 0 | 0
CC(C)Oc1ccc(Br)cc1C(=O)N/N=C/c1c[nH]c2ccccc12 | 0 | 0 | 0 | 53 | 0 | 0 | 0
CN1C(=O)c2cc(NC(=O)c3cccc(F)c3)ccc2OC[C@H]2O[C@H](CC(=O)NCC3CC3)CC[C@@H]21 | 0 | 0 | - | 0 | 0 | 0 | -
COc1ccc(-c2nc3ccccc3nc2-c2ccccc2)cc1 | 0 | - | 0 | 0 | 0 | 0 | -
Cc1cc(-c2nc3cc(F)ccc3s2)ccc1N | 0 | 0 | 0 | 73.8 | - | 0 | 0
CCNC(=O)[C@@H]1[C@@H](CO)[C@@H]2Cn3c(ccc(C4=CCCCC4)c3=O)[C@H]1N2CC | - | - | - | - | - | - | 0
COc1ccc(NC(=O)N(C)C[C@H]2OCCCC[C@@H](C)Oc3ccc(NS(=O)(=O)c4cn(C)cn4)cc3C(=O)N([C@@H](C)CO)C[C@H]2C)cc1 | 0 | - | 0 | 0 | 0 | 0 | -
O=C1c2ccc3c4c(ccc(c24)C(=O)N1c1cccc(O)c1)C(=O)N(c1cccc(O)c1)C3=O | 0 | 0 | 0 | 59.7 | 0 | 0 | 0
Cc1ccsc1C(=O)OCC(=O)NCCC1=CCCCC1 | 0 | - | 0 | 65 | - | 0 | 0
COc1ccc(CNC(=O)COC(=O)c2ccc(S(=O)(=O)N3CCOCC3)cc2)cc1 | 0 | 0 | 0 | 0 | 0 | 0 | -
CN(C[C@@H]1N[C@H](CO)[C@@H]1c1ccc(C2=CCCCC2)cc1)S(C)(=O)=O | - | 0 | - | 0 | 0 | 0 | -
Cc1cccc(N2CCN(C3C(=O)Nc4ccccc4-n4nnnc43)CC2)c1C (stereo unspecified) | 0 | 0 | 0 | 54 | - | 0 | 0
O=C(Nc1ccccc1N1CCN(C(=O)c2ccc(Cl)cc2)CC1)c1ccc([N+](=O)[O-])o1 | - | - | - | - | 0 | - | -
COc1ccc(S(=O)(=O)N2CC[C@@H]3[C@@H](CO)Nc4ccc(-c5ccc(C#N)cc5)cc4[C@@H]32)cc1 | 0 | 0 | - | 60.3 | 0 | 62.7 | 0
Cc1cccc(/C=N/Nc2ccc3ccccc3n2)c1 | 0 | - | 0 | 74.1 | - | 0 | 0
O=C(NC1CCCCC1)C(c1ccnc2ccccc12)n1c(=O)c(-c2ccco2)nc2ccccc21 (stereo unspecified) | 0 | 0 | 0 | 0 | - | 0 | -
Cc1cc(C(=O)Nc2cccc3c2O[C@@H](CN(C)C(=O)Nc2c(C)noc2C)[C@@H](C)CN([C@@H](C)CO)C3=O)n(C)n1 | 0 | 0 | - | 0 | 0 | - | -
C[C@@H]1CN([C@H](C)CO)C(=O)c2cc(NC(=O)Cn3cnnn3)ccc2O[C@H]1CN(C)C | 0 | - | - | 0 | 0 | 0 | -
N#Cc1cccc(-c2ccc(C3[C@@H]4CN(C(=O)Cc5ccncc5)C[C@H]3N4)cc2)c1 (stereo partly specified) | - | 0 | - | 78.0! | 0 | 0 | 0
SMILES | FGF22 binding | FN deposit inh | HIV Env fusion | EWS-Fli block | PGC1a acetyl inh | PAX8 inh HTS | DNA binding
CCCNC(=O)Nc1ccc2c(c1)C(=O)N(C)C[C@H](OC)[C@H](C)CN(Cc1ccccc1)[C@H](C)CO2 | - | 0 | - | 0 | 0 | - | -
CO[C@@H]1CN(C)C(=O)c2cc(NC(=O)Nc3ccccc3F)ccc2OC[C@@H](C)N(Cc2ccccc2F)C[C@H]1C | - | 0 | 0 | 0 | 0 | - | -
CCOC(=O)Cn1c(S(=O)(=O)Cc2ccccc2)nc2ccccc21 | 0 | 0 | ? | 0 | - | 0 | -
C(=Cc1c[nH]c2ccccc12)c1nccc2ccccc12 | 0 | 0 | 0 | 0 | 0 | 0 | -
COc1ccc(S(=O)(=O)N2CCCc3nc(-c4ccc(F)cc4)ccc32)cc1 | 0 | 0 | 0 | 60.0 | - | 0 | 0
CCN(C[C@H]1N[C@H](CO)[C@@H]1c1ccc(-c2ccccc2)cc1)C(=O)COC | 0 | 0 | - | 0 | 0 | 0 | -
COc1ccc(S(=O)(=O)N=Nc2c(O)[nH]c3ccccc23)cc1 | 0 | 0 | 0 | 53.3 | - | 0 | 0
O=C1/C(=C\c2ccccc2)CN(C(=O)CCN2CCCCC2)C/C1=C/c1ccccc1 | 0 | 0 | 0 | 80 | - | 0 | 0
Cc1c(CCOC(=O)CC23CC4CC(CC(C)(C4)C2)C3)sc[n+]1CC(=O)c1ccccc1 | 0 | 0 | 68.7 | 76.2 | - | 0 | 0
O=C(C[C@@H]1C=C[C@@H](NC(=O)Nc2cc(F)ccc2F)[C@H](CO)O1)NCc1ccc2c(c1)OCO2 | 0 | 0 | - | - | 0 | - | -
C[C@@H]1CCCCO[C@H](CN(C)C(=O)Nc2ccc(C(F)(F)F)cc2)[C@H](C)CN([C@@H](C)CO)C(=O)c2cc(NC(=O)CCC(F)(F)F)ccc2O1 | 0 | - | ? | 0 | 0 | 0 | -
Cc1ccccc1-c1ccc2c(c1)O[C@@H](CN(C)C(=O)c1ccccn1)[C@@H](C)CN([C@@H](C)CO)S2(=O)=O | 0 | 0 | 0 | 0 | 0 | 0 | -
NC(Cc1ccc(C(F)(F)F)cc1)c1csc(NC(=O)Nc2ccccc2Cc2ccccc2)n1 (stereo unspecified) | 0 | 0 | 82.0 | 55.7 | 0 | 0 | 0
COC(=O)c1cccc(Nc2c3c(nc4ccccc24)CCC3)c1 | 0 | 0 | 0 | 0 | 0 | 0 | -
O=C(CN1CCOCC1)N[C@@H]1CC[C@H](CCn2cc(C3CC3)nn2)O[C@H]1CO | 0 | - | 0 | 0 | 0 | 0 | -
COc1ccc(CN(C)C[C@H]2Oc3ccc(NS(=O)(=O)c4ccccc4)cc3CC(=O)N([C@@H](C)CO)C[C@H]2C)cc1 | 0 | - | 0 | 0 | 0 | - | -
C/C=C/c1ccc2c(c1)O[C@H](CN(C)C(=O)NC1CCCC1)[C@H](C)CN([C@@H](C)CO)S2(=O)=O | 0 | 0 | ? | 0 | 0 | 0 | -
Cc1ccc(Cl)cc1NC(=O)Cn1cc(C(F)(F)F)cc(Cl)c1=O | 0 | - | 0 | 76.3 | 0 | 0 | 0
O=C(CCN1CCCCC1)N[C@H]1CC[C@@H](CCNC(=O)c2cc(Cl)cc(Cl)c2)O[C@@H]1CO | 0 | 0 | 0 | 0 | 0 | 0 | -
